Converted amounts (≈) assume the structure as drawn.
Experiments:
Streptococcus pneumoniae = experiment: Antibacterial activity against Streptococcus pneumoniae DAW27 after overnight incubation by microbroth dilution technique; assay type: functional
Summary of the method: (§1)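 Two-fold serial broth dilutions per CLSI; inoculum about 10^5 CFU/mL; top final drug concentration 200 µg/mL; incubated aerobically overnight at 37°C. MIC read visually as the lowest concentration with no visible growth.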

[1] = Plasma protein binding in mouse at 10 uM after 4 hrs by LC/MS analysis; assay type: ADME, cell-free; settings: read-out: PPB (converted)
Summary of the method: (§2)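 Compound at 10 µM (0.1% DMSO) in mouse or human plasma. Rapid equilibrium dialysis (MWCO 8K) against DPBS pH 7.4, 4 h at 37°C with orbital shaking. Both chambers matrix-matched, precipitated with acetonitrile containing warfarin internal standard, quantified by LC–MS. %Free = buffer/plasma × 100; %Bound = 100 − %Free.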

Streptococcus pyogenes = experiment: Antibacterial activity against Streptococcus pyogenes ATCC 700294 after overnight incubation by microbroth dilution technique; assay type: functional; summary of the method: as §1
[2] = Half life in mouse liver microsomes; assay type: ADME, Microsome
Summary of the method: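 Mouse liver microsomes at 0.6381 mg/mL protein in 0.1 M potassium phosphate pH 7.4 with EDTA. Reaction started with NADPH regenerating system at 37°C; six time points including 0, triplicate wells. Quenched in cold acetonitrile with warfarin internal standard, analysed by LC–MS. Half-life from a first-order least-squares fit.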

[3] = Apparent permeability of the compound from apical to basal side of human Caco2 cells at 50 umol/L after 2 hrs by UPLC/MS analysis; assay type: ADME, cell-based; settings: Caco-2
Summary of the method: (§3)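 Caco-2 monolayers grown 7 days on Transwell inserts, washed with HBSS/HEPES pH 7.4. Compound at 50 µmol/L added apically or basolaterally, then 2 h at 37°C. Receiver side sampled and quantified by UPLC/MS. Papp = (dQ/dt)/(A×C0), triplicates.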

[4] = Plasma protein binding in human at 10 uM after 4 hrs by LC/MS analysis; assay type: ADME, cell-free; settings: read-out: PPB (converted); summary of the method: as §2
Bacillus anthracis = experiment: Antibacterial activity against Bacillus anthracis Sterne 34F2 after overnight incubation by microbroth dilution technique; assay type: functional
Summary of the method: (§4)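 Non-mycobacterial strains: two-fold serial dilutions in broth by CLSI microbroth dilution. Inoculum about 10^5 cfu/mL; top final drug concentration 200 µg/mL. Aerobic incubation at 37°C overnight. MIC read visually as the lowest concentration with no visible growth.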

Bacillus subtilis = experiment: Antibacterial activity against Bacillus subtilis ATCC 23857 after overnight incubation by microbroth dilution technique; assay type: functional; summary of the method: as §4
Escherichia coli = experiment: Antibacterial activity against Escherichia coli K12 after overnight incubation by microbroth dilution technique; assay type: functional; settings: K-12; summary of the method: as §4
[5] = Solubility of the compound at pH 7.4 after 18 hrs by UV spectrometry; assay type: physicochemical; settings: buffer, pH 7.4
Summary of the method: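 10 mM DMSO stocks diluted 100-fold in system solution buffer pH 7.4 and held 18 h at room temperature. Filtered, diluted 1:1 with isopropanol and measured by UV (230–500 nm). Compared against a 600-fold diluted reference in buffer/isopropanol. Triplicates.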

Staphylococcus aureus = experiment: Antibacterial activity against Staphylococcus aureus ATCC 29213 after overnight incubation by microbroth dilution technique; assay type: functional; summary of the method: as §1
[6] = Half life in human liver microsomes; assay type: ADME, Microsome
Enterococcus faecalis = experiment: Antibacterial activity against Enterococcus faecalis ATCC 3186 after overnight incubation by microbroth dilution technique; assay type: functional; summary of the method: as §1
[7] = Apparent permeability of the compound from basal to apical side of human Caco2 cells at 50 umol/L after 2 hrs by UPLC/MS analysis; assay type: ADME, cell-based; settings: Caco-2; summary of the method: as §3
Rattus norvegicus [8] = experiment: Toxicity in Sprague-Dawley rat assessed as seizures at 10 mg/kg, iv; assay type: organism-based; set-up: dose 10 mg/kg, route intravenous; settings: in vivo
Summary of the method: (§5)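 Observed during rat IV pharmacokinetic study (n=5). Single 10 mg/kg dose via femoral vein catheter, flushed with heparinized locking solution. Vehicle was 2% ethanol/saline or 30% DMSO/30% propylene glycol/20% PEG 3000/20% saline. Animals followed with serial blood sampling to 48 h.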

Rattus norvegicus [9] = experiment: Toxicity in Sprague-Dawley rat assessed as mortality at 10 mg/kg, iv; assay type: organism-based; set-up: dose 10 mg/kg, route intravenous; settings: in vivo; summary of the method: as §5
[10] = Volume of distribution in Sprague-Dawley rat at 10 mg/kg, iv; assay type: ADME, organism-based; set-up: dose 10 mg/kg, route intravenous; settings: in vivo
Summary of the method: (§6)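 Rats, n=5, given 10 mg/kg IV via femoral vein catheter. Vehicle was 2% ethanol/saline or 30% DMSO/30% propylene glycol/20% PEG 3000/20% saline, depending on compound. Plasma sampled 0–48 h and urine collected in intervals to 48 h; both assayed by LC-MS/MS after acetonitrile precipitation. Non-compartmental analysis: CL = dose/AUC0-∞; fe = cumulative unchanged urinary amount/dose.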

[11] = Half life in Sprague-Dawley rat at 10 mg/kg, iv; assay type: ADME, organism-based; set-up: dose 10 mg/kg, route intravenous; settings: in vivo; summary of the method: as §6
[12] = Cmax in Sprague-Dawley rat at 10 mg/kg, iv; assay type: ADME, organism-based; set-up: dose 10 mg/kg, route intravenous; settings: in vivo; summary of the method: as §6
Rattus norvegicus [13] = experiment: Oral bioavailability in Sprague-Dawley rat at 100 mg/kg; assay type: ADME, organism-based; settings: in vivo
Summary of the method: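 Fasted rats, n=5, dosed 100 mg/kg by oral gavage. Vehicle was 2% methanol, 60:40 PEG 3000/water or 10% vitamin E TPGS, depending on compound. Plasma sampled to 48 h and assayed by LC-MS/MS. F = (AUCoral×DoseIV)/(AUCIV×Doseoral), referenced to 10 mg/kg IV.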

[14] = Drug excretion in Sprague-Dawley rat urine at 10 mg/kg, iv; assay type: ADME, organism-based; set-up: dose 10 mg/kg, route intravenous; settings: read-out: Drug excretion; summary of the method: as §6
[15] = Clearance in Sprague-Dawley rat at 10 mg/kg, iv; assay type: ADME, organism-based; set-up: dose 10 mg/kg, route intravenous; settings: in vivo; summary of the method: as §6
[16] = AUC (0 to infinity) in Sprague-Dawley rat at 10 mg/kg, iv; assay type: ADME, organism-based; set-up: time infinity, dose 10 mg/kg, route intravenous; settings: plasma; summary of the method: as §6
Rattus norvegicus [17] = experiment: Toxicity in Sprague-Dawley rat assessed as mortality at 100 mg/kg, po; assay type: organism-based; set-up: dose 100 mg/kg, route oral; settings: in vivo
Summary of the method: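 Observed during rat oral pharmacokinetic study (n=5). Overnight-fasted animals, water ad libitum, received 100 mg/kg by oral gavage. Vehicle was compound-dependent: 2% methanol (sonicated), 60:40 PEG 3000/water, or 10% vitamin E TPGS. Animals followed with sampling to 48 h.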

Vero = experiment: Cytotoxicity against african green monkey Vero cells after 72 hrs by MTT assay; assay type: cell-based; settings: Chlorocebus sabaeus
Summary of the method: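 Vero cells in DMEM with 10% FBS, seeded at ~10% confluency and left to adhere overnight. Two-fold serial dilutions applied for 72 h at 37°C, 5% CO2. MTT read-out at 570 nm after overnight solubilization.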

SMILES | MIC (Streptococcus pneumoniae) [µg/mL] | fraction unbound at 4 h, 10 µM [1] | MIC (Streptococcus pyogenes) [µg/mL] | half-life [2] [min] | Papp A→B at 2 h, 50 µM [3] [×10⁻⁶ cm/s] | fraction unbound at 4 h, 10 µM [4] | MIC (Bacillus anthracis) [µg/mL] | MIC (Bacillus subtilis) [µg/mL] | MIC (Escherichia coli) [µg/mL] | solubility at 18 h [5] [µg/mL] | MIC (Staphylococcus aureus) [µg/mL] | half-life [6] [min] | MIC (Enterococcus faecalis) [µg/mL] | Papp B→A at 2 h, 50 µM [7] [×10⁻⁶ cm/s] | Activity (Rattus norvegicus [8]) | Activity (Rattus norvegicus [9]) | Vd [10] [L/kg] | half-life [11] [min] | Cmax [12] [ng/mL] | F (Rattus norvegicus [13]) [%] | also measured
O=[N+]([O-])c1ccc(C2=NOC(c3ccc(N4CC[S+]([O-])CC4)cc3)C2)o1 (centres undefined) | 50 (≈ 133 µM) | 0.178 | 50 (≈ 133 µM) | 52.2 | 24.2 | 0.223 | 12.5 (≈ 33.3 µM) | 6.25 (≈ 16.6 µM) | 100 (≈ 266 µM) | 28.9 (≈ 77 µM) | 6.25 (≈ 16.6 µM) | 272 | 100 (≈ 266 µM) | 27.2 |  |  |  |  |  |  | 
O=[N+]([O-])c1ccc(C2=NOC(c3ccc(N4CCOCC4)c(F)c3)C2)o1 (centres undefined) | 200 (≈ 554 µM) | 0.061 | 200 (≈ 554 µM) |  |  | 0.066 | 12.5 (≈ 34.6 µM) | 200 (≈ 554 µM) | > 200 | 3.2 (≈ 8.86 µM) | 25 (≈ 69.2 µM) |  | 200 (≈ 554 µM) |  |  |  |  |  |  |  | 
O=[N+]([O-])c1ccc(C2=NOC(c3ccc(N4CCSCC4)cc3)C2)o1 (centres undefined) |  | 0.013 | > 200 | 2.4 | 9.62 | 0.015 |  |  | > 200 | 1.9 (≈ 5.29 µM) |  | 12.6 | 100 (≈ 278 µM) | 11.4 |  |  |  |  |  |  | 
O=C1COCCN1c1ccc(C2CC(c3ccc([N+](=O)[O-])o3)=NO2)cc1F (centres undefined) | 200 (≈ 533 µM) | 0.203 | 100 (≈ 266 µM) | 82.8 | 15.4 | 0.292 | 25 (≈ 66.6 µM) |  | > 200 | 12.6 (≈ 33.5 µM) | 6.25 (≈ 16.7 µM) | 499 | 200 (≈ 533 µM) | 42.4 |  |  |  |  |  |  | 
CN1CCN(c2ccc(C3CC(c4ccc([N+](=O)[O-])o4)=NO3)cc2)C(=O)C1 (centres undefined) | 50 (≈ 135 µM) | 0.239 | 50 (≈ 135 µM) |  |  | 0.426 | 12.5 (≈ 33.8 µM) | 6.25 (≈ 16.9 µM) | 50 (≈ 135 µM) | 28.8 (≈ 77.8 µM) | 6.25 (≈ 16.9 µM) |  | 100 (≈ 270 µM) |  | Toxic | Toxic | 3.1 | 36.6 | 1190 | 58.3 | dose excreted [14]: 0.68%; clearance [15]: 194 mL/min/kg; AUC(0-inf) [16]: 960 ng·h/mL; Activity (Rattus norvegicus [17]): Non-toxic; IC50 (Vero): 20.3 µg/mL (≈ 54.8 µM)
O=[N+]([O-])c1ccc(C2=NOC(c3ccc(N4CCOCC4)cc3)C2)o1 (centres undefined) | 50 (≈ 146 µM) | 0.036 | 25 (≈ 72.8 µM) |  | 17.2 | 0.038 | 12.5 (≈ 36.4 µM) | 12.5 (≈ 36.4 µM) | > 200 |  | 6.25 (≈ 18.2 µM) |  | > 200 |  | Non-toxic | Non-toxic | 35 | 143 | 830 | 100 | dose excreted [14]: 0%; clearance [15]: 108 mL/min/kg; AUC(0-inf) [16]: 1630 ng·h/mL; Activity (Rattus norvegicus [17]): Non-toxic; IC50 (Vero): 2.9 µg/mL (≈ 8.45 µM)

Reference: ChEMBL document CHEMBL2146426, “Antitubercular nitrofuran isoxazolines with improved pharmacokinetic properties” (Bioorg Med Chem, 2012)
